Screening data as filed in PubChem.
SENP7 inh = SENP7 protease inhibitors, primary screen, biochemical, luminescence, uHTS; Sentrin-specific protease 7 (Homo sapiens), Q9BQF6; recombinant SENP7, Z-RLRGG-aminoluciferin luminescence, 40 min; inhibition, % at 5 µM; 330,000 compounds, 1.5% hits;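 active = inhibition above about 50% at the single test dose, limit read from the data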;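 also: plate controls were DMSO with enzyme for no effect and no enzyme buffer wells for full effect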
SENP6 inh = SENP6 protease inhibitors, primary screen, biochemical, luminescence, uHTS | Sentrin-specific protease 6 (Homo sapiens), Q9GZR1 | Recombinant SENP6 catalytic domain, aminoluciferin luminescence | inhibition, % at 10 µM | 330,000 compounds, 1.8% hits | AID 2599, 2010;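 active = inhibition above about 50% at the single tested dose, limit read from the data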;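 also: plate controls were DMSO wells with enzyme for no effect and DMSO wells lacking enzyme for full effect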
SENP8 block-1 = SENP8 protease inhibitors, primary screen, biochemical, luminescence | Sentrin-specific protease 8 (Homo sapiens), Q96LD8 | purified SENP8, Z-RLRGG-aminoluciferin cleavage | inhibition, % at 10 µM | 330,000 compounds, 1.2% hits | AID 2540, 2010; in the data active = inhibition above about 50%
Target sequence (Q96LD8 whole entry, looked up): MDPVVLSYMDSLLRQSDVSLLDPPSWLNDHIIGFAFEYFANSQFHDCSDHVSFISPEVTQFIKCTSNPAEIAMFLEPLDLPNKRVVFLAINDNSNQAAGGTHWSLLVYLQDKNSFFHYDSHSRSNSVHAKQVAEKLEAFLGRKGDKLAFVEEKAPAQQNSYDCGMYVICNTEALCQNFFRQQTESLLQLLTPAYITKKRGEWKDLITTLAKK
SENP8 block-2 = human SENP8 protease inhibitors, primary screen, biochemical, fluorescence, Nedd8 protein substrate, uHTS. recombinant SENP8. inhibition, % at 20 µM. 360,000 compounds, 0.64% hits. AID 602440, 2012; in the data active = inhibition mostly above about 40%, no sharp cut-off; inactive = mostly below about 27%
Platelet DG rel = inhibitors of platelet dense granule secretion, primary screen, cell-based, MLPCN, human platelets; human platelet-rich plasma, SFLLRN dense granule ATP release, luminescence; AID 1663, 2009; inhibition, %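 (compounds screened at 7.5 µM in platelet-rich plasma)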; 300,000 compounds, 0.22% hits;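 active = mean replicate score, as percent of positive control, at or above 50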
SENP1 FRET inh = human SENP1 catalytic domain inhibitors, primary screen, biochemical, FRET, uHTS. AID 624204, 2012. inhibition, % at 10 µM. recombinant SENP1 catalytic domain, CyPet-SUMO1-YPet FRET cleavage. Sentrin-specific protease 1 (Homo sapiens), Q9P0U3. 360,000 compounds, 0.21% hits;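 active = inhibition at least 30% at 10 µM, raw YFP signal under a set limit, fluorescence ratio 0.5 to 1.5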;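 also: 0% = enzyme with DMSO and 100% = no enzyme wells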
Target sequence (Q9P0U3 419-644 limits assumed): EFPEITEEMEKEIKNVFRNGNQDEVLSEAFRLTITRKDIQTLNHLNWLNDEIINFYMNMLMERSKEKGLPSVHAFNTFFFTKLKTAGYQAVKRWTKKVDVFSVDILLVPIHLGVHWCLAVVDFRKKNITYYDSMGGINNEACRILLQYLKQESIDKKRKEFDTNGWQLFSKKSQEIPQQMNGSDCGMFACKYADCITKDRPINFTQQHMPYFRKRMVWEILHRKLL
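Assay system: hSENP1 catalytic domain, recombinant. Amount: SENP1 enzyme, 20 pM final. Schedule: 50 min reaction, RT, dark. Technique: FRET, CFP and YFP emission. Control set: no-enzyme wells low, DMSO-plus-enzyme wells high control.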
SENP8 conf = SENP8 protease inhibitors, retest, confirmation, biochemical, luminescence, single concentration | shares compounds with SENP7 inh | Recombinant SENP8, Z-RLRGG-aminoluciferin luminescence, 60 min | inhibition, % at 12.5 µM | 6,200 compounds, 40% hits;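 active = mean inhibition across replicates above about 50%, limit read from the data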
SENP6 confirm = SENP6 protease inhibitors, confirmation, biochemical, luminescence, single concentration; shares compounds with SENP7 inh; 6,200 compounds, 58% hits; recombinant SENP6, Z-RLRGG-aminoluciferin luminescence; AID 488915, 2010; inhibition, % at 12.5 µM
SENP7 confirm = SENP7 protease inhibitors, retest, confirmation, biochemical, luminescence, single concentration; shares compounds with SENP7 inh; 6,200 compounds, 69% hits; inhibition, % at 12.5 µM; recombinant SENP7, Z-RLRGG-aminoluciferin luminescence, 40 min
Casp3 select = caspase-3 protease inhibitors, confirmation, selectivity assay for SENP inhibitor project, biochemical, single concentration | shares compounds with SENP7 inh | purified caspase-3, Z-DEVD-aminoluciferin luminescence, 60 min | inhibition, % at 12.5 µM | 6,200 compounds, 60% hits | AID 488918, 2010;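 active = mean inhibition above about 50%, limit read from the data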;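 also: plate controls were enzyme with DMSO for no effect and wells without caspase-3 for full effect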
Target sequence (P42574 28-227 limits assumed): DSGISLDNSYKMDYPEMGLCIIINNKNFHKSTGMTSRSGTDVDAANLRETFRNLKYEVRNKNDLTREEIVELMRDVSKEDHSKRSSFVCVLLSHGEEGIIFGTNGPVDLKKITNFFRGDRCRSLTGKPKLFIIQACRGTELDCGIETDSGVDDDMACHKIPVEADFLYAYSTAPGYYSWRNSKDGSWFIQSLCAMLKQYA
SENP luc ctr = interferes with luciferase luminescence in SENP counter-screen. shares compounds with SENP7 inh. Pre-incubated SENP8/Z-RLRGG-aminoluciferin, luciferase luminescence interference. inhibition, % at 12.5 µM. 6,200 compounds, 39% hits. AID 488919;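 active = mean inhibition above about 50% when retested at one dose, limit read from the data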;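 also: plate controls were DMSO wells with completed reaction for no effect and substrate without enzyme for full effect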
Starred values were filed as active, the others as inactive; · = no result shown. Hits are enriched below; roughly 2.6% of the tested compounds scored in any of these assays.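 The calls were made as follows, unless noted: active = mean inhibition above about 50% in the one-dose retest (limit read from the data); inactive = the rest.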

SMILES | SENP7 inh | SENP6 inh | SENP8 block-1 | SENP8 block-2 | Platelet DG rel | SENP1 FRET inh | SENP8 conf | SENP6 confirm | SENP7 confirm | Casp3 select | SENP luc ctr
COc1ccc(NC(=O)CN(C)C(=O)CSCc2ccc(C)cc2)cc1 | 3.1 | -3.7 | -6.1 | 9.2 | -4.2 | 2.1 | · | · | · | · | ·
O=C(NCC1CC1)c1ccc2sc([C@@H]3O[C@H](CO)[C@H](O)[C@H](O)[C@H]3O)nc2c1 | · | · | · | 13.6 | · | 1.4 | · | · | · | · | ·
CCNC(=S)NNC(=O)c1cc(-c2cccc(OC)c2)nc2ccccc12 | 11.5 | 56.8* | 41.3 | -56.5 | 39.2 | 2.2 | 64.0* | 60.5* | 79.0* | 85.2* | 70.8*
Cc1cc(/C=c2/sc3nc4ccccc4n3c2=O)c(C)n1-c1ccccn1 | 6.3 | 79.3* | 90.8* | -79.9 | 34.9 | -22.1 | 31.7 | 54.2* | 29.2 | 64.4* | 1.9
Cc1c(N/C=C/C(=O)C(F)(F)F)c(=O)n(-c2ccccc2)n1C | 6.2 | 13.2 | 1.4 | 9.9 | 4.8 | -0.9 | · | · | · | · | ·
C/C(=N/NC(=O)c1cc(C2CC2)[nH]n1)c1cccs1 | 65.7* | 29.9 | 46.2 | 29.7 | 21.0 | 2.7 | 63.7* | 61.5* | 88.1* | 89.3* | 70.9*
Oc1ccccc1/C=N/Nc1nccnc1Cl | 93.3* | 79.7* | 82.8* | -11.5 | 2.4 | 0.9 | 91.0* | 91.1* | 100.4* | 94.1* | 92.6*
O=[N+]([O-])c1ccccc1-c1nc(-c2ccc(Br)o2)no1 | 20.6 | 37.8 | 15.4 | -5.4 | 3.3 | -1.1 | · | · | · | · | ·
NS(=O)(=O)c1ccc2nc(NC(=O)Nc3ccc(F)cc3)sc2c1 | -10.8 | -11.1 | -15.0 | -5.6 | -5.4 | -5.7 | · | · | · | · | ·
CC(=O)c1sc(NC(=O)c2cnc(Cl)c(Cl)c2)nc1C | 66.0* | 83.6* | 76.9* | -27.5 | 11.9 | 4.7 | 11.7 | 54.5* | 27.8 | 91.2* | 82.4*
CCOCCCn1c(SCC(=O)NC2CCCCC2)nc2ccccc2c1=O | · | · | · | 8.8 | · | 3.0 | · | · | · | · | ·
O=c1c2ccccc2sn1-c1ccc(F)cc1 | 35.8 | 81.8* | 74.4* | 11.3 | · | -2.1 | 83.7* | 84.1* | 95.7* | 91.3* | 83.6*
CN1/C(=C\C(=O)c2cccnc2)C(C)(C)c2ccccc21 | -3.4 | -17.2 | -13.0 | -183.2 | -4.8 | -25.8 | · | · | · | · | ·
CCOC(=O)CC1(C)Sc2ccccc2N1S(=O)(=O)c1ccc(C)cc1 (centres undefined) | · | · | · | 20.1 | · | 0.7 | · | · | · | · | ·
Nc1c(-c2cccs2)cnc2c(-c3ccc(F)cc3)cnn12 | 68.7* | 50.4* | 27.6 | -283.5 | -4.3 | -2.3 | 8.2 | 34.0 | 48.2 | 41.6 | 8.8
C[C@@H]1CN([C@@H](C)CO)C(=O)CCCn2nncc2CO[C@H]1CN(C)C(=O)NC1CCCCC1 | · | · | · | 12.7 | · | -0.5 | · | · | · | · | ·
Cc1cc(C(=O)N/N=C/C=C/c2ccccc2)c(C)o1 | 0.5 | 7.6 | -15.0 | 8.4 | 6.8 | 1.4 | · | · | · | · | ·
Nc1nc(-c2ccc(Oc3ccccc3)cc2)cs1 | -3.0 | 18.9 | -6.2 | 6.0 | 4.5 | -1.6 | · | · | · | · | ·
COc1ccc(CCNS(=O)(=O)c2ccc(Br)cc2)cc1OC | -2.3 | -5.1 | -11.3 | 26.3 | -6.1 | 2.5 | · | · | · | · | ·
CN(C)c1cc(N/N=C/c2ccccc2C(F)(F)F)nc(N(C)C)n1 | 46.0 | 55.2* | 26.4 | -30.1 | -1.3 | 0.3 | 4.9 | 46.5 | 22.0 | -0.5 | -2.1
COc1cc(NC(=O)C2CSC3(C)CCC(=O)N23)c(OC)cc1Cl (centres undefined) | -4.0 | -8.8 | 20.4 | 7.8 | -5.7 | -0.5 | · | · | · | · | ·
O=C(c1ccc2c3n(nc2c1)-c1ccccc1CO3)N1CCCCC1 | 94.6* | 96.5* | 91.3* | -8.3 | 20.1 | -0.3 | 97.3* | 97.7* | 101.3* | 97.2* | 96.3*
O=C(Nc1nc2ccc(Cl)cc2s1)c1ccco1 | 88.7* | 85.5* | 81.4* | -165.7 | 3.6 | -0.1 | 40.6 | 79.7* | 58.7* | 85.6* | 17.0
O=[N+]([O-])c1ccccc1/C=N/Nc1nccnc1Cl | 33.7 | 22.8 | 22.0 | 15.0 | 6.5 | 1.8 | · | · | · | · | ·
COc1ccccc1-c1noc(-c2ccncc2)n1 | 50.7* | 53.2* | 23.4 | 17.7 | 20.0 | 1.1 | 42.4 | 41.0 | 76.6* | 75.9* | 51.7*
SMILES | SENP7 inh | SENP6 inh | SENP8 block-1 | SENP8 block-2 | Platelet DG rel | SENP1 FRET inh | SENP8 conf | SENP6 confirm | SENP7 confirm | Casp3 select | SENP luc ctr
CCn1c(SCC(=O)NC2CCCCC2)nc2c(c1=O)SCC2 | 0.0 | -9.1 | -0.3 | -0.7 | -6.3 | -0.9 | · | · | · | · | ·
O=C(COc1ccc(Cl)cc1Cl)Nc1ccc(Cl)cn1 | 0.6 | 83.8* | 72.1* | -3.6 | 6.5 | 1.7 | 44.0 | 42.7 | 46.6 | 58.7* | 31.3
O=C(Nc1ccc2c(c1)OCCO2)c1ccccc1 | 79.0* | 67.8* | 60.7* | 5.3 | 28.5 | 2.2 | 4.2 | 61.0* | 90.3* | 87.1* | 67.6*
NC(=O)c1ccsc1NC(=O)c1ccc(N2CCCC2=O)cc1 | 88.9* | 90.3* | 86.9* | -286.0 | 23.6 | -11.5 | 91.5* | 90.9* | 99.5* | 94.0* | 12.0
COCCN(C(=O)COC(=O)c1c(NC(C)=O)sc(C)c1C)c1c(N)n(Cc2ccccc2)c(=O)[nH]c1=O | 4.2 | 5.4 | 1.2 | -84.7 | · | -2.3 | · | · | · | · | ·
COc1cc2sc(NC(=O)c3ccco3)nc2cc1Cl | 2.9 | -31.1 | 18.1 | -294.7 | 11.0 | -0.6 | · | · | · | · | ·
COc1cccc(COC(=O)CCNC(=O)c2ccc(Cl)cc2)c1OC | -5.3 | 1.0 | 4.9 | 10.5 | 3.3 | -0.5 | · | · | · | · | ·
Cc1ccc(C(=O)CC(=O)c2ccccc2)cc1 | 66.2* | 74.7* | 69.6* | 20.5 | 0.8 | -0.1 | -4.0 | 65.5* | 91.3* | 50.5* | 44.3
COC(=O)c1ccc(COC(=O)c2ccccn2)cc1 | 82.4* | 75.4* | 49.5 | 13.0 | 2.6 | 3.4 | 76.5* | 74.0* | 91.3* | 91.8* | 76.0*
CCC(=O)Oc1ccc(-c2nc(-c3cccnc3)no2)cc1 | 99.0* | 97.2* | 96.8* | 25.0 | 81.2* | 2.0 | 99.3* | 100.1* | 103.0* | 99.0* | 97.6*
